Assay results taken from ChEMBL document CHEMBL4196091 (Eur J Med Chem, 2018).
The source made the active and inactive calls. The calls are words filed in the database; no cut-off is given here.

How the values were obtained:
[1] = test system: HT-29; assay: Antiproliferative activity against human HT-29 cells after 2 days by MTT assay; format: functional, cell-based; settings: HT-29, 48 h
[2] = test system: MCF7; assay: Antiproliferative activity against human MCF7 cells after 2 days by MTT assay; format: functional, cell-based; settings: MCF7, 48 h
[3] = test system: A549; assay: Antiproliferative activity against human A549 cells after 2 days by MTT assay; format: functional, cell-based; settings: A549, 48 h
[4] = test system: HEK293; assay: Antiproliferative activity against HEK293 cells after 2 days by MTT assay; format: ADME, cell-based; settings: Homo sapiens, HEK293, 48 h
[5] = test system: A549; assay: Cell cycle arrest in human A549 cells assessed as accumulation at sub-G0 phase at 50 nM after 24 hrs by propidium iodide staining based flow cytometry (reference value: 2 +/- 1%); format: functional
Method in brief: (§1)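 A549 cells maintained in DMEM (1 g/L glucose, 2 mM glutamine, penicillin/streptomycin/amphotericin B, 10% FBS) and treated for 24 h. Cells were then fixed, RNase-treated and stained with propidium iodide. DNA content was measured by flow cytometry to give cell-cycle phase distribution, including a sub-G1 peak. Data are means (±SD) of two experiments.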

[6] = test system: A549; assay: Cell cycle arrest in human A549 cells assessed as accumulation at G0/G1 phase at 50 nM after 24 hrs by propidium iodide staining based flow cytometry (reference value: 73 +/- 3%); format: functional; method in brief: as §1
[7] = test system: A549; assay: Cell cycle arrest in human A549 cells assessed as accumulation at S phase at 50 nM after 24 hrs by propidium iodide staining based flow cytometry (reference value: 15 +/- 6%); format: functional; method in brief: as §1
[8] = test system: A549; assay: Cell cycle arrest in human A549 cells assessed as accumulation at G2/M phase at 50 nM after 24 hrs by propidium iodide staining based flow cytometry (reference value: 11 +/- 4%); format: functional; method in brief: as §1
[9] = test system: HT-29; assay: Downregulation of c-Myc gene expression in human HT-29 cells assessed as c-Myc mRNA level at 2 nM after 48 hrs by RT-PCR method (reference value: 100%); format: functional
Method in brief: (§2)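 HT-29 cells were taken at 70–80% confluence and seeded at 1.5 x 10^5 per well. After 24 h they were exposed to compound for 48 h. Total RNA was isolated and TaqMan RT-qPCR run for VEGF-A, c-MYC and hTERT, normalized to β-actin. Expression is given as percent of DMSO control, with at least three measurements and one-sample t-tests.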

[10] = test system: HT-29; assay: Downregulation of hTERT gene expression in human HT-29 cells assessed as hTERT mRNA level at 2 nM after 48 hrs by RT-PCR method (reference value: 100%); format: functional; method in brief: as §2
[11] = test system: HT-29; assay: Downregulation of VEGF gene expression in human HT-29 cells assessed as VEGF mRNA level at 2 nM after 48 hrs by RT-PCR method (reference value: 100%); format: functional; method in brief: as §2
[12] = test system: HT-29; assay: Inhibition of VEGF protein secretion in human HT-29 cells assessed as VEGF protein level at 2 nM after 48 hrs by ELISA (reference value: 100%); format: functional; design: scale not given: the % may be the effect or the level left
[13] = test system: HT-29; assay: Downregulation of c-Myc gene expression in human HT-29 cells assessed as c-Myc mRNA level at 40 nM after 48 hrs by RT-PCR method (reference value: 100%); format: functional; method in brief: as §2
[14] = test system: HT-29; assay: Downregulation of c-Myc gene expression in human HT-29 cells assessed as c-Myc mRNA level at 10 nM after 48 hrs by RT-PCR method (reference value: 100%); format: functional; method in brief: as §2
[15] = test system: HT-29; assay: Downregulation of hTERT gene expression in human HT-29 cells assessed as hTERT mRNA level at 40 nM after 48 hrs by RT-PCR method (reference value: 100%); format: functional; method in brief: as §2
[16] = test system: HT-29; assay: Downregulation of hTERT gene expression in human HT-29 cells assessed as hTERT mRNA level at 10 nM after 48 hrs by RT-PCR method (reference value: 100%); format: functional; method in brief: as §2
[17] = test system: HT-29; assay: Downregulation of VEGF gene expression in human HT-29 cells assessed as VEGF mRNA level at 40 nM after 48 hrs by RT-PCR method (reference value: 100%); format: functional; method in brief: as §2
[18] = test system: HT-29; assay: Downregulation of VEGF gene expression in human HT-29 cells assessed as VEGF mRNA level at 10 nM after 48 hrs by RT-PCR method (reference value: 100%); format: functional; method in brief: as §2
[19] = test system: HT-29; assay: Inhibition of VEGF protein secretion in human HT-29 cells assessed as VEGF protein level at 40 nM after 48 hrs by ELISA (reference value: 100%); format: functional; design: scale not given: the % may be the effect or the level left
[20] = test system: HT-29; assay: Inhibition of VEGF protein secretion in human HT-29 cells assessed as VEGF protein level at 10 nM after 48 hrs by ELISA (reference value: 100%); format: functional; design: scale not given: the % may be the effect or the level left
[21] = test system: A549; assay: Cell cycle arrest in human A549 cells assessed as accumulation at G2/M phase at 3 nM after 24 hrs by propidium iodide staining based flow cytometry; format: functional; method in brief: as §1
[22] = test system: A549; assay: Cell cycle arrest in human A549 cells assessed as accumulation at sub-G0 phase at 20 nM after 24 hrs by propidium iodide staining based flow cytometry (reference value: 2 +/- 1%); format: functional; method in brief: as §1
[23] = test system: A549; assay: Cell cycle arrest in human A549 cells assessed as accumulation at G0/G1 phase at 20 nM after 24 hrs by propidium iodide staining based flow cytometry (reference value: 73 +/- 3%); format: functional; method in brief: as §1
[24] = test system: A549; assay: Cell cycle arrest in human A549 cells assessed as accumulation at S phase at 20 nM after 24 hrs by propidium iodide staining based flow cytometry (reference value: 15 +/- 6%); format: functional; method in brief: as §1
[25] = test system: A549; assay: Cell cycle arrest in human A549 cells assessed as accumulation at G2/M phase at 20 nM after 24 hrs by propidium iodide staining based flow cytometry (reference value: 11 +/- 4%); format: functional; method in brief: as §1
[26] = test system: HT-29; assay: Downregulation of c-Myc gene expression in human HT-29 cells assessed as c-Myc mRNA level at 0.5 nM after 48 hrs by RT-PCR method (reference value: 100%); format: functional; method in brief: as §2
[27] = test system: HT-29; assay: Downregulation of hTERT gene expression in human HT-29 cells assessed as hTERT mRNA level at 0.5 nM after 48 hrs by RT-PCR method (reference value: 100%); format: functional; method in brief: as §2
[28] = test system: HT-29; assay: Downregulation of VEGF gene expression in human HT-29 cells assessed as VEGF mRNA level at 0.5 nM after 48 hrs by RT-PCR method (reference value: 100%); format: functional; method in brief: as §2
[29] = test system: HT-29; assay: Inhibition of VEGF protein secretion in human HT-29 cells assessed as VEGF protein level at 0.5 nM after 48 hrs by ELISA (reference value: 100%); format: functional; design: scale not given: the % may be the effect or the level left
[30] = test system: HT-29; assay: Downregulation of c-Myc gene expression in human HT-29 cells assessed as c-Myc mRNA level at 9 nM after 48 hrs by RT-PCR method (reference value: 100%); format: functional; method in brief: as §2
[31] = test system: HT-29; assay: Downregulation of hTERT gene expression in human HT-29 cells assessed as hTERT mRNA level at 9 nM after 48 hrs by RT-PCR method (reference value: 100%); format: functional; method in brief: as §2
[32] = test system: HT-29; assay: Downregulation of VEGF gene expression in human HT-29 cells assessed as VEGF mRNA level at 9 nM after 48 hrs by RT-PCR method (reference value: 100%); format: functional; method in brief: as §2
[33] = test system: HT-29; assay: Inhibition of VEGF protein secretion in human HT-29 cells assessed as VEGF protein level at 9 nM after 48 hrs by ELISA (reference value: 100%); format: functional; design: scale not given: the % may be the effect or the level left
[34] = test system: HT-29; assay: Downregulation of c-Myc gene expression in human HT-29 cells assessed as c-Myc mRNA level at 30 nM after 48 hrs by RT-PCR method (reference value: 100%); format: functional; method in brief: as §2
[35] = test system: HT-29; assay: Downregulation of hTERT gene expression in human HT-29 cells assessed as hTERT mRNA level at 30 nM after 48 hrs by RT-PCR method (reference value: 100%); format: functional; method in brief: as §2
[36] = test system: HT-29; assay: Downregulation of VEGF gene expression in human HT-29 cells assessed as VEGF mRNA level at 30 nM after 48 hrs by RT-PCR method (reference value: 100%); format: functional; method in brief: as §2
[37] = test system: HT-29; assay: Inhibition of VEGF protein secretion in human HT-29 cells assessed as VEGF protein level at 30 nM after 48 hrs by ELISA (reference value: 100%); format: functional; design: scale not given: the % may be the effect or the level left
[38] = test system: HT-29; assay: Downregulation of c-Myc gene expression in human HT-29 cells assessed as c-Myc mRNA level at 5 nM after 48 hrs by RT-PCR method (reference value: 100%); format: functional; method in brief: as §2
[39] = test system: HT-29; assay: Downregulation of hTERT gene expression in human HT-29 cells assessed as hTERT mRNA level at 5 nM after 48 hrs by RT-PCR method (reference value: 100%); format: functional; method in brief: as §2
[40] = test system: HT-29; assay: Downregulation of VEGF gene expression in human HT-29 cells assessed as VEGF mRNA level at 5 nM after 48 hrs by RT-PCR method (reference value: 100%); format: functional; method in brief: as §2
[41] = test system: HT-29; assay: Inhibition of VEGF protein secretion in human HT-29 cells assessed as VEGF protein level at 5 nM after 48 hrs by ELISA (reference value: 100%); format: functional; design: scale not given: the % may be the effect or the level left

Structure (SMILES) | IC50 [1] [nM] | IC50 [2] [nM] | IC50 [3] [nM] | IC50 [4] [nM] | Activity [5] [%] | Activity [6] [%] | Activity [7] [%] | Activity [8] [%] | Activity [21] | Activity [22] [%] | Activity [23] [%] | Activity [24] [%] | Activity [25] [%] | further results
COc1cc2c(c(OC)c1OC)-c1ccc(OC)c(=O)cc1[C@@H](NC(=O)c1cccc(C)c1)CC2 | 2.23 | 5.6 | 8.7 | 3.1 | 16 | 29 | 10 | 45 | – | – | – | – | – | Activity [9]: 44%; Activity [10]: 74%; Activity [11]: 53%; Activity [12]: 76%
COc1cc2c(c(OC)c1OC)-c1ccc(OC)c(=O)cc1[C@@H](NC(C)=O)CC2 [COLCHICINE] | – | – | 12.2 | – | 3 | 27 | 11 | 59 | – | – | – | – | – | Activity [13]: 32%; Activity [14]: >100%; Activity [15]: 50%; Activity [16]: >100%; Activity [17]: 41%; Activity [18]: >100%; Activity [19]: 61%; Activity [20]: 100%
COc1cc2c(c(OC)c1OC)-c1ccc(OC)c(=O)cc1[C@@H](NC(=O)c1ccc(C(C)(C)C)cc1)CC2 | 32.7 | 24 | 36 | 58 | – | – | – | – | – | – | – | – | – | Activity [34]: 82%; Activity [35]: >100%; Activity [36]: 73%; Activity [37]: 61%

More lines, in order of falling IC50 [1], values ahead:

IC50 [1] [nM] | IC50 [2] [nM] | IC50 [3] [nM] | Structure (SMILES) | IC50 [4] [nM] | Activity [5] [%] | Activity [6] [%] | Activity [7] [%] | Activity [8] [%] | Activity [21] | Activity [22] [%] | Activity [23] [%] | Activity [24] [%] | Activity [25] [%] | further results
11.4 | 8.9 | 4.2 | COc1cc2c(c(OC)c1OC)-c1ccc(OC)c(=O)cc1[C@@H](NC(=O)c1ccc(Br)cc1)CC2 | 7.8 | – | – | – | – | Active | 4 | 25 | 16 | 56 | Activity [30]: 41%; Activity [31]: >100%; Activity [32]: 37%; Activity [33]: 62%
5.8 | 7.6 | 13 | COc1cc2c(c(OC)c1OC)-c1ccc(OC)c(=O)cc1[C@@H](NC(=O)c1ccccc1Br)CC2 | 8.5 | – | – | – | – | Active | 4 | 27 | 22 | 47 | Activity [38]: 50%; Activity [39]: 88%; Activity [40]: 57%; Activity [41]: 80%
0.56 | 0.363 | 14 | COc1cc2c(c(OC)c1OC)-c1ccc(OC)c(=O)cc1[C@@H](NC(=O)c1cccc(Br)c1)CC2 | 1.1 | – | – | – | – | Active | 4 | 29 | 16 | 51 | Activity [26]: 34%; Activity [27]: 91%; Activity [28]: 61%; Activity [29]: 79%
